According to ChEMBL document CHEMBL3861960, “Leoligin, the Major Lignan from Edelweiss (Leontopodium nivale subsp. alpinum), Promotes Cholesterol Efflux from THP-1 Macrophages” (J Nat Prod, 2016):
Active and inactive are the calls of the source. The rule behind the calls is not given here.

What was measured:
[1] = test system: THP-1; assay: Effect on MAN2A1 protein expression in human THP1 cells at 10 uM after 24 hrs by proteome analysis relative to control; format: functional
In short: (§1)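 PMA-differentiated THP-1 macrophages given 10 μM compound or DMSO for 24 h, then lysed in TRIzol. Proteins reduced with DTT, alkylated with iodoacetamide, digested with trypsin (1:50 w/w) for 16 h at 30 °C. Biological replicates pooled, analysed by LC-MS/MS on an Orbitrap Velos Pro with a 4 h gradient, FDR ≤0.05. Only unique peptides used; log2 peptide ratios averaged per protein and tested by one-sample t test versus vehicle.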

[2] = test system: THP-1; assay: Effect on MYL12B protein expression in human THP1 cells at 10 uM after 24 hrs by proteome analysis relative to control; format: functional; in short: as §1
[3] = test system: THP-1; assay: Effect on MCM9 protein expression in human THP1 cells at 10 uM after 24 hrs by proteome analysis relative to control; format: functional; in short: as §1
[4] = test system: THP-1; assay: Suppression of ABCA1 mRNA degradation in human THP1 cells at 10 uM in presence of de novo gene transcription inhibitor actinomycin D at 2 hrs by qPCR method; format: functional, cell-based
In short: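 Differentiated THP-1 macrophages treated with 10 μM compound or DMSO for 24 h, then given 5 μg/mL actinomycin D and lysed at set time points. Total RNA extracted and reverse-transcribed; ABCA1 mRNA measured by SYBR Green qPCR normalised to 18S. Four independent experiments.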

[5] = test system: THP-1; assay: Effect on CDK12 protein expression in human THP1 cells at 10 uM after 24 hrs by proteome analysis relative to control; format: functional; in short: as §1
[6] = test system: THP-1; assay: Effect on TUSC2 protein expression in human THP1 cells at 10 uM after 24 hrs by proteome analysis relative to control; format: functional; in short: as §1
[7] = test system: THP-1; assay: Effect on BHLHA15 protein expression in human THP1 cells at 10 uM after 24 hrs by proteome analysis relative to control; format: functional; in short: as §1
[8] = Cytotoxicity against human THP1 cells assessed as decrease in cell viability at 1 to 20 uM after 24 hrs by resazurin assay; format: toxicity, cell-based; settings: thp-1, 24 h
In short: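 THP-1 cells kept in RPMI-1640 with 10% heat-inactivated FBS, penicillin/streptomycin and 2 mM L-glutamine, then differentiated to macrophages with 200 nM PMA for 72 h. Exposed to compound for 24 h. Viability read by resazurin conversion as fluorescence (ex 535 nm, em 580 nm). Digitonin 50 μg/mL served as cytotoxic control. Mean ± SD of four independent experiments; one-way ANOVA with Bonferroni test against DMSO.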

[9] = test system: THP-1; assay: Effect on PLAUR protein expression in human THP1 cells at 10 uM after 24 hrs by proteome analysis relative to control; format: functional; in short: as §1
[10] = test system: THP-1; assay: Induction of apo-A1-mediated cholesterol efflux from [3H]-cholesterol labeled human THP1 cells preincubated for 24 hrs followed by apo A1 addition measured after 6 hrs by scintillation counting method; format: functional, cell-based
In short: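 Differentiated THP-1 macrophages loaded with [3H]-cholesterol for 24 h in the presence of compound, or pioglitazone 10 μM as positive control. Medium then replaced with serum-free RPMI containing compound, with or without acceptor (10 μg/mL apo A1 or 1% human plasma from fasted volunteers), for 6 h. Efflux % = extracellular/total cpm with acceptor minus without acceptor, ×100, by scintillation counting. Three independent experiments.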

[11] = test system: THP-1; assay: Effect on MCM8 protein expression in human THP1 cells at 10 uM after 24 hrs by proteome analysis relative to control; format: functional; in short: as §1
[12] = test system: THP-1; assay: Effect on TUBA1A protein expression in human THP1 cells at 10 uM after 24 hrs by proteome analysis relative to control; format: functional; in short: as §1
[13] = test system: THP-1; assay: Effect on SMO protein expression in human THP1 cells at 10 uM after 24 hrs by proteome analysis relative to control; format: functional; in short: as §1
[14] = test system: THP-1; assay: Effect on DBI protein expression in human THP1 cells at 10 uM after 24 hrs by proteome analysis relative to control; format: functional; in short: as §1
[15] = test system: THP-1; assay: Effect on of ABCA1 protein expression in human THP1 cells at 10 uM after 24 hrs by proteome analysis relative to control; format: functional
[16] = Upregulation of ABCG1 mRNA expression in human THP1 cells at 10 uM after 24 hrs by qPCR method relative to control; format: functional, cell-based; settings: THP-1
In short: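 THP-1 macrophages treated for 24 h with 10 μM compound, 10 μM pioglitazone or DMSO. Total RNA extracted and converted to cDNA; ABCA1 or ABCG1 measured by SYBR Green qPCR and expressed relative to 18S. Mean ± SD of four independent experiments; one-way ANOVA with Bonferroni test against DMSO.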

[17] = test system: THP-1; assay: Effect on HIST2H2AC protein expression in human THP1 cells at 10 uM after 24 hrs by proteome analysis relative to control; format: functional; in short: as §1
[18] = test system: THP-1; assay: Effect on ATP13A3 protein expression in human THP1 cells at 10 uM after 24 hrs by proteome analysis relative to control; format: functional; in short: as §1
[19] = test system: THP-1; assay: Effect on LAMP1 protein expression in human THP1 cells at 10 uM after 24 hrs by proteome analysis relative to control; format: functional; in short: as §1
[20] = test system: THP-1; assay: Effect on CD44 protein expression in human THP1 cells at 10 uM after 24 hrs by proteome analysis relative to control; format: functional; in short: as §1
[21] = test system: THP-1; assay: Effect on EVI2B protein expression in human THP1 cells at 10 uM after 24 hrs by proteome analysis relative to control; format: functional; in short: as §1
[22] = test system: THP-1; assay: Effect on DNAH9 protein expression in human THP1 cells at 10 uM after 24 hrs by proteome analysis relative to control; format: functional; in short: as §1
[23] = test system: THP-1; assay: Effect on COMMD1 protein expression in human THP1 cells at 10 uM after 24 hrs by proteome analysis relative to control; format: functional; in short: as §1
[24] = test system: THP-1; assay: Effect on MAGEBS protein expression in human THP1 cells at 10 uM after 24 hrs by proteome analysis relative to control; format: functional; in short: as §1
[25] = test system: THP-1; assay: Effect on DYNLL2 protein expression in human THP1 cells at 10 uM after 24 hrs by proteome analysis relative to control; format: functional; in short: as §1
[26] = test system: THP-1; assay: Effect on P4HTM protein expression in human THP1 cells at 10 uM after 24 hrs by proteome analysis relative to control; format: functional; in short: as §1

C/C=C(/C)C(=O)OC[C@H]1[C@@H](Cc2ccc(OC)c(OC)c2)CO[C@@H]1c1ccc(OC)c(OC)c1
fold change (FC) [1]: 2 | fold change (FC) [2]: 2 | fold change (FC) [3]: 1.9 | Activity [4]: Active | fold change (FC) [5]: 1.5 | fold change (FC) [6]: 1.5 | fold change (FC) [7]: 0.7 | Activity [8]: Non-Toxic | fold change (FC) [9]: 1.5 | Activity [10]: Dose-dependent effect | fold change (FC) [11]: 0.5 | fold change (FC) [12]: 1.5 | fold change (FC) [13]: 2.1 | fold change (FC) [14]: 1.6 | fold change (FC) [15]: 1.1 | fold change (FC) [16]: 3.8 | fold change (FC) [17]: 0.6 | fold change (FC) [18]: 1.7 | fold change (FC) [19]: 1.8 | fold change (FC) [20]: 1.8 | fold change (FC) [21]: 2.3 | fold change (FC) [22]: 0.4 | fold change (FC) [23]: 1.5 | fold change (FC) [24]: 0.4 | fold change (FC) [25]: 1.7 | fold change (FC) [26]: 0.6
